How the values were obtained:
[1] = biological target: T1, Human immunodeficiency virus type 1 integrase (Human immunodeficiency virus 1, UniProt Q7ZJM1); test: Inhibition of HIV1 integrase 3' processing activity after 1 hr by gel based assay in presence of magnesium
How it was run: (§1)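 Buffer was 20 mM HEPES pH 7.5, 1 mM DTT, 10 mM MgCl2 and 10% DMSO, for 1 h at 37 °C. DNA was precipitated, phenol/chloroform-extracted and analysed on gel. IC50 was fitted from percent inhibition versus concentration, from duplicate experiments.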

[2] = test system: Human immunodeficiency virus 1; test: Antiviral activity against HIV1 NL4-3 infected in human TZM-bl cells assessed as inhibition of Tat protein-induced transactivation after 48 hrs by beta galactosidase assay; format: functional, organism-based; conditions: Human immunodeficiency virus 1, NL4-3, TZM-bl
How it was run: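 TZM-bl cells were grown in DMEM at 37 °C with 5% CO2 and plated at 5000 cells/well. After 48 h the medium was replaced with compound dilutions (0.00128 to 4). Cells were infected with NL4-3 (100 ng p24) 4 h later. At 48 h post-infection, cells were lysed in PBS with 0.1% NP-40 and 5 mM MgCl2. β-galactosidase was read with chlorophenol red-galactopyranoside. EC50 came from dose-response curves.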

[3] = biological target: T1, Human immunodeficiency virus type 1 integrase; test: Inhibition of HIV1 integrase strand transfer activity after 1 hr by gel based assay in presence of magnesium; how it was run: as §1
[4] = Cytotoxicity against human TZM-bl cells assessed as cell viability after 3 days by WST-1 assay; format: cell-based
How it was run: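 TZM-bl cells were seeded at 5000/well, and compound dilutions (100 to 0.032) were added 2 h later. Cells and compound were held 3 days at 37 °C in growth medium. Viability was measured by WST-1 cleavage, absorbance at […]. Cytotoxicity is the percent reduction in viable cells relative to drug-free control cultures.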

[5] = Selectivity index, ratio of CC50 for human TZM-bl cells to EC50 for HIV1 NL4-3; format: toxicity, cell-based; conditions: read-out: Ratio CC50/EC50
How it was run: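 Index was calculated as CC50/EC50, both determined in TZM-bl cells (WST-1 viability over 3 days; NL4-3 infection with β-galactosidase read-out).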

T1 sequence (Q7ZJM1 whole entry): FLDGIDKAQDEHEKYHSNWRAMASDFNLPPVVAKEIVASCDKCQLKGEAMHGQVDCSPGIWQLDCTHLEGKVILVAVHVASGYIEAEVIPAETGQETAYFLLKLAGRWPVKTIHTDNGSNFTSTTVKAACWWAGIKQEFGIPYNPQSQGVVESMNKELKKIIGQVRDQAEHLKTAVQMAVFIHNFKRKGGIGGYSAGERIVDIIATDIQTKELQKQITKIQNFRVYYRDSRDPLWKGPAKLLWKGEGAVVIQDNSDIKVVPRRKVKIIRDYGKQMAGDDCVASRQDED

Row | Compound | IC50 [1] [µM] | EC50 [2] [µM] | IC50 [3] [µM] | CC50 at 72 h [4] [µM] | selectivity ratio [5]
1 | O=C(O)/C(O)=C/C(=O)c1cn(Cc2ccc(F)cc2)c2ccc(OCc3ccc(F)cc3)cc2c1=O | 3 | 1 | 0.05 | > 1000 | 1000
2 | O=C(O)/C=C/c1ccc2c(c1)c(=O)c(C(=O)/C=C(\O)C(=O)O)cn2Cc1ccc(F)cc1 | 8 | 5 | 0.03 | > 1000 | 200

Continued, in another order:

Row | IC50 [1] [µM] | EC50 [2] [µM] | IC50 [3] [µM] | Compound | CC50 at 72 h [4] [µM] | selectivity ratio [5]
3 | > 300 | 13 | > 300 | CCOC(=O)/C(O)=C/C(=O)c1cn(Cc2ccc(F)cc2)c2ccc(OCc3ccc(F)cc3)cc2c1=O | > 1000 | 77
4 | > 300 | > 140 | > 300 | CCOC(=O)/C=C/c1ccc2c(c1)c(=O)c(C(=O)/C=C(\O)C(=O)OCC)cn2Cc1ccc(F)cc1 | > 1000 | 7
5 | 1.6 | 4 | 0.03 | O=C(O)/C(O)=C/C(=O)c1cn(Cc2ccc(F)cc2)c2ccc(Br)cc2c1=O | > 1000 | 250
